Values belong to the molecule of their own block, whether it stands above or below them. Activity calls are given as the source filed them. The rule behind the calls is not given here.
Columns and labels:
[1] = Induction of self-assembly of the compound in phosphate buffer at 100 uM after 2 days by uranyl acetate staining-based TEM analysis; assay type: physicochemical; conditions: 48 h
Outline: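 Peptide (100 μM) was aged 2 days in phosphate buffer and negatively stained 30 s with 2% uranyl acetate. Nanotube formation was examined by TEM at 120 kV.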

[2] = Drug degradation in H2O2 solution at 2.7 mM after 1 month by HPLC/MS/NMR analysis in presence of Fe2+; assay type: physicochemical; conditions: H2O2 solution with Fe2+; read-out: Drug degradation
[3] = Antioxidant activity assessed as inhibition of H2O2-induced hydroxyl radical formation by EPR spectroscopic analysis in presence of Fe2+; assay type: functional
Outline: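 Hydroxyl radicals came from a Fenton reaction: H2O2 (10 mM), FeSO4·7H2O (10 mM) and DMPO spin trap (40 mM), with peptide at 1−1000 μM. Samples were diluted in 15 mM phosphate buffer, pH 7.4, and read immediately by EPR. The spin-adduct signal was integrated.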

[4] = Antioxidant activity assessed as inhibition of H2O2-induced ROS production by DCFH assay; assay type: functional
Outline: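 DCFH oxidation assay: H2O2 (0.5 mM) was incubated with DCFH with or without the test agent, and the DCF formed was read fluorometrically. Free His and Trolox served as controls.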

L6 [5] = assay: Effect on total GLUT4 level in rat L6 cells at 25 uM after 8 hrs by Western blotting analysis; assay type: functional, cell-based
[6] = Potency index, ratio of Histidine EC50 to compound EC50 for inhibition of H2O2-induced ROS production; assay type: functional
L6 [7] = assay: Antihyperglycemic activity in rat L6 cells assessed as increase in [3H]dGlc uptake at 5 uM after 12 hrs by liquid scintillation counting analysis; assay type: functional, cell-based
Outline: (§1)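 Differentiated L6 myotubes were preincubated 24 h in αMEM with 2% FCS and 5.5 or 23.5 mM D-glucose, then switched to FCS-free medium with 0.5% BSA 4 h before the assay. Peptide was given for 12 h or ALA for 30 min, vehicle 0.1% DMSO. After PBS rinses, cells took up 0.1 mM dGlc plus [3H]dGlc (1.3 μCi mL−1) for 5 min at room temperature. Cells were lysed in 0.1% SDS and counted by scintillation. Uptake is expressed as % of the DMSO basal rate.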

L6 [8] = assay: Cytoprotective activity in rat L6 cells assessed as increase in glucose oxidase-reduced cell survival at 25 uM incubated for 12 hrs prior to glucose oxidase challenge measured after 5 hrs by MTT assay in presence of 23.5 mM D-glucose; assay type: functional, cell-based
Outline: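 L6 myotubes were kept 7 days in 23.5 mM glucose. They were pretreated with peptide (25 μM, 12 h) or ALA (2 mM, 30 min), vehicle 0.1% DMSO, at 37 °C. Glucose oxidase (50 mU mL−1) was then added for 5 h to generate H2O2. Viability was read by MTT.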

L6 [9] = assay: Antioxidant activity in rat L6 cells assessed as trolox equivalents of ABTS free radical scavenging activity at 25 uM after 12 hrs by ELISA reader analysis in presence of 23.5 mM D-glucose; assay type: functional, cell-based
Outline: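 L6 myotubes in αMEM with 2% FCS and 5.5 or 23.5 mM glucose were treated with peptide (25 μM, 12 h) or ALA (2 mM, 2 h), vehicle 0.1% DMSO. Cells were lysed (Tris pH 7.5, NaCl, NP-40) through three freeze-thaw cycles and centrifuged. Lysates were assayed for metmyoglobin/H2O2-driven ABTS•+ formation. Results are Trolox equivalents per mg protein from a Trolox standard curve, with protein by Bradford.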

[10] = molecular target: T1, Solute carrier family 2, facilitated glucose transporter member 1 (Homo sapiens) (UniProt P11166); assay: Induction of human myc epitope-tagged GLUT1 translocation to plasma membrane overexpressed in rat L6 cells at 25 uM after 8 hrs by immunocolorimetric analysis in presence of 23.5 mM D-glucose; assay type: cell-based
T1 sequence (whole entry): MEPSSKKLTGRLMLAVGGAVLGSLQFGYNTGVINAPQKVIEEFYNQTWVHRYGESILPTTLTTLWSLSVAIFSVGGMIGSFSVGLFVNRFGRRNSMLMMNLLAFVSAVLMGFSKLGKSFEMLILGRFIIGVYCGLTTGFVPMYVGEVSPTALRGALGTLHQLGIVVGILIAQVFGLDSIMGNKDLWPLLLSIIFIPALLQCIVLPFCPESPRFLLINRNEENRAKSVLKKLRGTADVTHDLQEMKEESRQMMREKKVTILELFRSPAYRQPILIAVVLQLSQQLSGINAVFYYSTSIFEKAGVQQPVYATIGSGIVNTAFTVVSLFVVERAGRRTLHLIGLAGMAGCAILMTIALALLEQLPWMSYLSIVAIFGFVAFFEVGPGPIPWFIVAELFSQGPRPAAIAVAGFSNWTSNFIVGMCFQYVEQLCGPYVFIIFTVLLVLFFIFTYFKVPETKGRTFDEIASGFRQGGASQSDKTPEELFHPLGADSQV
Outline: (§2)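 L6 myotubes overexpressing GLUT1myc or GLUT4myc were held 9 h in serum-free αMEM with 0.5% BSA and 23.5 mM glucose. They received peptide (25 μM) or 0.1% DMSO over the last 8 h, and insulin (100 nM) or ALA (2 mM) over the last 30 min. Live cells were labelled with anti-c-Myc (1:200) and fixed in 3% formaldehyde. HRP anti-rabbit IgG (1:2000) and OPD were added, and absorbance was read at 492 nm.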

L6 [11] = assay: Antihyperglycemic activity in rat L6 cells assessed as increase in [3H]dGlc uptake after 12 hrs by liquid scintillation counting analysis; assay type: functional, cell-based; outline: as §1
L6 [12] = assay: Effect on human myc epitope-tagged total GLUT1 level overexpressed in rat L6 cells at 25 uM after 8 hrs by Western blotting analysis; assay type: functional, cell-based
Outline: (§3)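 Whole-cell lysates of GLUT1myc- or GLUT4myc-overexpressing L6 myotubes were made after the same treatments as in the surface assay. Western blots were run for total transporter content.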

[13] = Antioxidant activity assessed as inhibition of H2O2-induced hydroxyl radical formation by EPR spectroscopic analysis in absence of Fe2+; assay type: functional
L6 [14] = assay: Effect on human myc epitope-tagged total GLUT4 level overexpressed in rat L6 cells at 25 uM after 8 hrs by Western blotting analysis; assay type: functional, cell-based; outline: as §3
L6 [15] = assay: Antihyperglycemic activity in rat L6 cells assessed as increase in [3H]dGlc uptake at 25 uM after 6 to 12 hrs by liquid scintillation counting analysis; assay type: functional, cell-based
L6 [16] = assay: Antiapoptotic activity in rat L6 cells assessed as suppression of 23.5 mM D-glucose-induced JNK-54 phosphorylation at 25 uM after 8 hrs by Western blot analysis; assay type: functional, cell-based
Outline: (§4)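 L6 myotubes held 7 days in 23.5 mM glucose medium, then exposed to peptide for 8 h or ALA for 3 h. Whole-cell lysates were made in ice-cold lysis buffer, and 5−60 μg protein was run on 10−12% SDS-PAGE. Blots were probed for total and phosphorylated JNK (p-54, p-46) and α-tubulin. Band densities were normalized to total JNK. Two-tailed Student's t test.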

L6 [17] = assay: Effect on total GLUT1 level in rat L6 cells at 25 uM after 8 hrs by Western blotting analysis; assay type: functional, cell-based
[18] = molecular target: T2, Solute carrier family 2, facilitated glucose transporter member 4 (Homo sapiens) (UniProt P14672); assay: Induction of human myc epitope-tagged GLUT4 translocation to plasma membrane overexpressed in rat L6 cells at 25 uM after 8 hrs by immunocolorimetric analysis in presence of 23.5 mM D-glucose relative to insulin; assay type: cell-based; outline: as §2
T2 sequence (whole entry): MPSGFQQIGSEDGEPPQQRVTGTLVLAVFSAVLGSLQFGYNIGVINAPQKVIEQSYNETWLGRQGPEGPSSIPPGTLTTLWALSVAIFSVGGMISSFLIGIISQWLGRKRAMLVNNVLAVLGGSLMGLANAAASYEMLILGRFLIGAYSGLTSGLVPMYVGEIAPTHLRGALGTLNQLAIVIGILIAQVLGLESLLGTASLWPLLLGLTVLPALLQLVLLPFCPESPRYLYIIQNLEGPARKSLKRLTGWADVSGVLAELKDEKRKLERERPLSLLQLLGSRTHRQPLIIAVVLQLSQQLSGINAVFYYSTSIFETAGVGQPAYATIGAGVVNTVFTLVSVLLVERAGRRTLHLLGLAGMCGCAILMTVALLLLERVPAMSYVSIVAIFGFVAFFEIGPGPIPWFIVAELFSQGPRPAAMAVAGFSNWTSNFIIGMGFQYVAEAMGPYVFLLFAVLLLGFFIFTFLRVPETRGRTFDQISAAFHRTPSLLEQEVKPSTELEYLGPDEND

L6 [19] = assay: Antiapoptotic activity in rat L6 cells assessed as suppression of 23.5 mM D-glucose-induced JNK-46 phosphorylation at 25 uM after 8 hrs by Western blot analysis; assay type: functional, cell-based; outline: as §4
L6 [20] = assay: Potency index, ratio of compound activity to ALA activity for increase in [3H]dGlc uptake in rat L6 cells; assay type: functional
Outline: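 L6 myotubes (differentiated in αMEM, 2% FCS) preincubated 24 h in 23.5 mM D-glucose, then 4 h serum-free with 0.5% BSA. Peptide at increasing concentrations for 12 h, or ALA 2 mM for 30 min; vehicle 0.1% DMSO. Uptake: 0.1 mM dGlc plus [3H]dGlc 1.3 μCi/mL in PBS pH 7.4, 5 min RT; SDS lysis, scintillation counting, % of vehicle basal. Ratio compares concentrations giving similar uptake.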

Activity [1]: Active
degraded at 730.5 h [2]: < 5%
EC50 [3]: 3000 nM
EC50 [4]: 400 nM
Structure (SMILES): NCCCC[C@H]1NC(=O)[C@H](Cc2c[nH]cn2)NC(=O)[C@@H](Cc2c[nH]cn2)NC(=O)[C@H](Cc2c[nH]cn2)NC(=O)[C@@H](Cc2c[nH]cn2)NC(=O)[C@H](Cc2c[nH]c3ccccc23)NC(=O)[C@@H](Cc2c[nH]c3ccccc23)NC(=O)[C@H](Cc2c[nH]cn2)NC1=O

EC50 [3]: 100000 nM
EC50 [4]: 6000 nM
Structure (SMILES): N[C@@H](Cc1c[nH]cn1)C(=O)O [HISTIDINE]

Activity [10]: Active
Activity [18]: 60%
Structure (SMILES): NCCCC[C@H]1NC(=O)[C@H](Cc2c[nH]cn2)NC(=O)[C@@H](Cc2c[nH]c3ccccc23)NC(=O)[C@H](Cc2c[nH]c3ccccc23)NC(=O)[C@@H](Cc2c[nH]cn2)NC(=O)[C@H](Cc2c[nH]cn2)NC(=O)[C@@H](Cc2c[nH]cn2)NC(=O)[C@H](Cc2c[nH]cn2)NC1=O
Activity (L6 [5]): inactive
Ratio EC50 [6]: 15
Activity (L6 [7]): Active
Activity (L6 [8]): Active
Activity (L6 [9]): Active
Activity (L6 [11]): Dose-dependent effect
Activity (L6 [12]): inactive
inhibition [13]: Active
Activity (L6 [14]): inactive
inhibition [3]: Dose-dependent effect
Activity (L6 [15]): Active
Activity (L6 [16]): Active
Activity (L6 [17]): inactive
Activity (L6 [19]): Active
Ratio (L6 [20]): 80

EC50 [4]: 350 nM
Structure (SMILES): Cc1c(C)c2c(c(C)c1O)CCC(C)(C(=O)O)O2 (centres undefined) [TROLOX]
